The record followed here is ChEMBL document CHEMBL4725347, “Discovery of a Monoiodo Aza-BODIPY Near-Infrared Photosensitizer: in vitro and in vivo Evaluation for Photodynamic Therapy” (J Med Chem, 2020).

A short description of data set [1]: Drug uptake in mitochondria of human HeLa cells at 5 uM incubated for 2 hrs under dark condition by mito-tracker green FM dye based laser confocal microscopic analysis. The class given is ADME. The method in brief:
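HeLa cells adhered overnight on glass-bottom dishes and were loaded with 5 μM compound in the dark for 2 h. After PBS washes, cells were stained with Mito-Tracker Green FM 250 nM for 30 min, Lyso-Tracker Green 160 nM for 30 min, or ER-Tracker Green 2 μM for 45 min. Confocal imaging: trackers excited at 488 nm, collected 500–560 nm; compound excited at 633 nm, collected 650–740 nm.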

In data set [2] the test system is HeLa. Briefly: Induction of apoptosis in human HeLa cells assessed as necrotic cells at 200 nM preincubated for 3 hrs followed by 27 J/cm2 light irradiation and measured after 24 hrs by Annexin-V-FITC/propidium iodide staining based flow cytometry (reference value: 2.8%). The class given is functional. Summed up:
(§1)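 HeLa cells in six-well plates were exposed to compound for 3 h, irradiated (λ > 590 nm), and incubated 24 h at 37 °C. Cells were then harvested, washed with PBS, and stained with annexin V-FITC/PI for 20 min at room temperature before immediate flow cytometry. Untreated, unirradiated cells served as control.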
A general note: Flow cytometry measures light scatter and fluorescence of single cells or particles in a stream.

Data set [3] relates to HeLa. Briefly: Induction of apoptosis in human HeLa cells assessed as viable cells at 40 nM preincubated for 3 hrs followed by 54 J/cm2 light irradiation and measured after 24 hrs by Annexin-V-FITC/propidium iodide staining based flow cytometry (reference value: 90.74%). The class given is functional. The settings on record: light or radiation study, read-out: Activity. The method in brief:
as §1

The nature of data set [4]: Drug uptake in human HeLa cells xenografted Balb/c nu/nu mouse tumor at 2 mg/kg, iv measured after 3 hrs by fluorescence imaging analysis. The class given is ADME, organism-based, Neoplasm. The note with it: in vivo. The method in brief: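 Female Balb/c nu/nu mice bore subcutaneous HeLa tumors (5×10^6 cells, right back) and received 2 mg/kg via tail vein. Living mice were imaged under isoflurane at time points (ex 680/em 720 nm, 1 s exposure). At set times mice were euthanized and heart, liver, spleen, lungs, kidneys and tumor imaged ex vivo; ROI quantified, mean ± SD, n = 3.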

The subject of data set [5] is HeLa. Briefly: Induction of apoptosis in human HeLa cells assessed as early apoptotic cells at 200 nM preincubated for 3 hrs followed by 27 J/cm2 light irradiation and measured after 24 hrs by Annexin-V-FITC/propidium iodide staining based flow cytometry (reference value: 0.54%). The class given is functional. Summed up: as §1
The test system of data set [6] is HeLa. Briefly: Phototoxicity against human HeLa cells assessed as reduction in cell viability at 125 nM preincubated for 2 hrs followed by 5.4 to 108 J/cm2 light irradiation and measured after 24 hrs by MTT assay. The class given is functional, cell-based. In general terms: Tetrazolium dyes change colour on reduction, which living cells bring about.
The test system of the next data set is SW480. Briefly: Phototoxicity against human SW480 cells assessed as reduction in cell viability preincubated for 3 hrs followed by 54 J/cm2 light irradiation and measured after 24 hrs by MTT assay. The class given is functional, cell-based. The note with it: SW480, light or radiation study. The method in brief: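 PS formulated in PBS containing Cremophor EL/1,2-propanediol (10:3, v:v) after THF removal, filtered, with concentration confirmed by UV-Vis. Cells were grown in DMEM with 10% FBS and seeded at 3×10^3 per well overnight. They were incubated with PS for 3 h, irradiated at λ > 590 nm, kept 24 h at 37 °C, then given MTT (0.5 mg/mL, 4 h) with DMSO solubilization and A490 read-out.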

The structures appear in SMILES notation. Activity calls are given as the source filed them. The calls are words filed in the database; no cut-off is given here.

The term IC50 denotes the point on the concentration scale where inhibition reaches its midpoint. For the compound `COc1ccc(C2=[N+]3C(=Nc4c(-c5ccccc5)cc(-c5ccc(OC)cc5)n4[B-]3(F)F)C(c3ccccc3)=C2I)cc1`, the Drug uptake result in data set [1] and in data set [4] was “Active” in each case. Further, the Activity was 21.64% with HeLa [2] and 20.46% in the data set on HeLa [5]. For the same compound, in the data set on HeLa [3], the viability at 0.04 µM came to 77.3%. In the data set on HeLa [6], the result was Active. In the data set with SW480, the concentration for half-maximal inhibition (IC50) is 0.086 µM.
